Test results from ChEMBL document CHEMBL1165947, “Synthesis and antitumor activity of 2,5-bis(3'-indolyl)-furans and 3,5-bis(3'-indolyl)-isoxazoles, nortopsentin analogues” (Bioorg Med Chem, 2010).
≈ marks a conversion by molar mass, not a printed value.

How the values were obtained:
Format in all cases: functional, cell-based
[1] = Cytotoxicity against human PC3M cells after 4 days by modified propidium iodide staining-based fluorescence assay; settings: PC-3M, 96 h
Method in brief: (§1)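 Cells cultured in RPMI 1640 with 10% fetal calf serum and 0.1 mg/mL gentamicin at 37 °C, 5% CO2. Cells from exponential cultures were trypsinized and plated at 4.000-20.000 cells/well by line. After 24 h recovery, compounds were added at five log-spaced concentrations (highest 100 μg/mL) for 4 days. Proliferation was read as DNA content with aqueous propidium iodide (7 μg/ml), fluorescence ex 530/em 620 nm. Points were run in triplicate.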

[2] = Cytotoxicity against human LXFA 526L cells after 4 days by modified propidium iodide staining-based fluorescence assay; settings: 96 h; method in brief: as §1
A549 = test: Cytotoxicity against human A549 cells after 4 days by modified propidium iodide staining-based fluorescence assay; settings: A549, 96 h; method in brief: as §1
[3] = Cytotoxicity against human 1781L cells after 4 days by modified propidium iodide staining-based fluorescence assay; settings: 96 h; method in brief: as §1
[4] = Cytotoxicity against human MEXF 520L cells after 4 days by modified propidium iodide staining-based fluorescence assay; settings: 96 h; method in brief: as §1
CWR22R = test: Cytotoxicity against human 22Rv1 cells after 4 days by modified propidium iodide staining-based fluorescence assay; settings: 22Rv1, 96 h; method in brief: as §1
PANC-1 = test: Cytotoxicity against human PANC1 cells after 4 days by modified propidium iodide staining-based fluorescence assay; settings: PANC-1, 96 h; method in brief: as §1
[5] = Cytotoxicity against human MAXF 401NL cells after 4 days by modified propidium iodide staining-based fluorescence assay; settings: 96 h; method in brief: as §1
[6] = Cytotoxicity against human BXF 1218L cells after 4 days by modified propidium iodide staining-based fluorescence assay; settings: 96 h; method in brief: as §1
[7] = Cytotoxicity against human LXFL 1121L cells after 4 days by modified propidium iodide staining-based fluorescence assay; settings: 96 h; method in brief: as §1
NCI-H460 = test: Cytotoxicity against human H460 cells after 4 days by modified propidium iodide staining-based fluorescence assay; settings: NCI-H460, 96 h; method in brief: as §1
[8] = Cytotoxicity against human LXFA 629L cells after 4 days by modified propidium iodide staining-based fluorescence assay; settings: 96 h; method in brief: as §1
[9] = Cytotoxicity against human LXFA 289L cells after 4 days by modified propidium iodide staining-based fluorescence assay; settings: 96 h; method in brief: as §1
OVCAR-3 = test: Cytotoxicity against human OVCAR-3 cells after 4 days by modified propidium iodide staining-based fluorescence assay; settings: OVCAR-3, 96 h; method in brief: as §1
[10] = Cytotoxicity against human RXF 486L cells after 4 days by modified propidium iodide staining-based fluorescence assay; settings: 96 h; method in brief: as §1
DU-145 = test: Cytotoxicity against human DU145 cells after 4 days by modified propidium iodide staining-based fluorescence assay; settings: DU-145, 96 h; method in brief: as §1
[11] = Cytotoxicity against human 1752L cells after 4 days by modified propidium iodide staining-based fluorescence assay; settings: 96 h; method in brief: as §1
[12] = Cytotoxicity against human 1657L cells after 4 days by modified propidium iodide staining-based fluorescence assay; settings: 96 h; method in brief: as §1
[13] = Cytotoxicity against human UXF 1138L cells after 4 days by modified propidium iodide staining-based fluorescence assay; settings: 96 h; method in brief: as §1
SF-268 = test: Cytotoxicity against human SF268 cells after 4 days by modified propidium iodide staining-based fluorescence assay; settings: SF-268, 96 h; method in brief: as §1
T-24 = test: Cytotoxicity against human T24 cells after 4 days by modified propidium iodide staining-based fluorescence assay; settings: T-24, 96 h; method in brief: as §1
[14] = Cytotoxicity against human 899L cells after 4 days by modified propidium iodide staining-based fluorescence assay; settings: 96 h; method in brief: as §1
[15] = Cytotoxicity against human MEXF 462NL cells after 4 days by modified propidium iodide staining-based fluorescence assay; settings: 96 h; method in brief: as §1
HCT-116 = test: Cytotoxicity against human HCT116 cells after 4 days by modified propidium iodide staining-based fluorescence assay; settings: HCT-116, 96 h; method in brief: as §1
[16] = Cytotoxicity against human MEXF 276L cells after 4 days by modified propidium iodide staining-based fluorescence assay; settings: MEXF276L, 96 h; method in brief: as §1
[17] = Cytotoxicity against human GXF251L cells after 4 days by modified propidium iodide staining-based fluorescence assay; settings: GXF 251L, 96 h; method in brief: as §1
HT-29 = test: Cytotoxicity against human HT-29 cells after 4 days by modified propidium iodide staining-based fluorescence assay; settings: HT-29, 96 h; method in brief: as §1
MCF7 = test: Cytotoxicity against human MCF7 cells after 4 days by modified propidium iodide staining-based fluorescence assay; settings: MCF7, 96 h; method in brief: as §1
LNCaP = test: Cytotoxicity against human LNCAP cells after 4 days by modified propidium iodide staining-based fluorescence assay; settings: 96 h; method in brief: as §1
P388 = test: Cytotoxicity against mouse P388 cells

## Cn1cc(-c2cc(-c3cn(C)c4ccccc34)on2)c2ccccc21
[1]
  IC50: 28.1 mg/L (≈ 85.8 µM)
[2]
  IC50: 11.5 mg/L (≈ 35.1 µM)
A549
  IC50: 5.1 mg/L (≈ 15.6 µM)
[3]
  IC50: 38.7 mg/L (≈ 118 µM)
[4]
  IC50: 24.1 mg/L (≈ 73.6 µM)
CWR22R
  IC50: 14.1 mg/L (≈ 43.1 µM)
PANC-1
  IC50: 8.8 mg/L (≈ 26.9 µM)
[5]
  IC50: 28.8 mg/L (≈ 88 µM)
[6]
  IC50: 20 mg/L (≈ 61.1 µM)
[7]
  IC50: 21 mg/L (≈ 64.1 µM)
NCI-H460
  IC50: 18.4 mg/L (≈ 56.2 µM)
[8]
  IC50: 4.2 mg/L (≈ 12.8 µM)
[9]
  IC50: 18.7 mg/L (≈ 57.1 µM)
OVCAR-3
  IC50: 11.1 mg/L (≈ 33.9 µM)
[10]
  IC50: 29.3 mg/L (≈ 89.5 µM)
DU-145
  IC50: 18.3 mg/L (≈ 55.9 µM)
[11]
  IC50: 24.2 mg/L (≈ 73.9 µM)
[12]
  IC50: 29.9 mg/L (≈ 91.3 µM)
[13]
  IC50: 4.8 mg/L (≈ 14.7 µM)
SF-268
  IC50: 24.6 mg/L (≈ 75.1 µM)
T-24
  IC50: 40.6 mg/L (≈ 124 µM)
[14]
  IC50: 14.9 mg/L (≈ 45.5 µM)
[15]
  IC50: 37.8 mg/L (≈ 115 µM)
HCT-116
  IC50: 29.5 mg/L (≈ 90.1 µM)
[16]
  IC50: 13.3 mg/L (≈ 40.6 µM)
[17]
  IC50: 7.2 mg/L (≈ 22 µM)
HT-29
  IC50: 32.7 mg/L (≈ 99.9 µM)
MCF7
  IC50: 21.5 mg/L (≈ 65.7 µM)
LNCaP
  IC50: 11.5 mg/L (≈ 35.1 µM)

## Cn1c(-c2cn(C)c3cc(Br)ccc23)cnc1-c1cn(C)c2cc(Br)ccc12 [N-METHYL NORTOPSENTIN A]
P388
  IC50: 0.8 µM
